Rows were chosen to be rich in hits. Some 4.6% of all compounds tested hit in one or more screens of this group.
TAAR1 antag: antagonists of human TAAR1; 1.5% of 360,000 active; inhibition, % at 3 µM; CHO RD-HGA16 TAAR1, Fluo-8 calcium fluorescence, antagonist;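 active = inhibition above a per-plate cutoff, the mean inhibition of test compounds on that plate plus 3 SD, cut at about 49% in these data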;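 also: 0% = DMSO plus EC80 beta-PEA response and 100% = DMSO alone without agonist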
Target sequence (Q96RJ0 whole entry, looked up): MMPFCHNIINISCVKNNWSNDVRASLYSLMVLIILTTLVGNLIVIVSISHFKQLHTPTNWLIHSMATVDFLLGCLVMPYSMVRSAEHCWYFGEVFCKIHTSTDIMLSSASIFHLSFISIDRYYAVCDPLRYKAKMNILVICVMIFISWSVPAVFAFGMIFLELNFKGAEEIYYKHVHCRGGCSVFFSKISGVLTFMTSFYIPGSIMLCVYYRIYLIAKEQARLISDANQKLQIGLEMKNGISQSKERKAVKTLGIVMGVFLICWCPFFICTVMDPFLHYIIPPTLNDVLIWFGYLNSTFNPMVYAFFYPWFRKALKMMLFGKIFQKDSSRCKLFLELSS
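Test system – hTAAR1-expressing CHO RD-HGA16 cells, Gα16-coupled · Reagent – β-PEA at EC80 concentration, post-compound challenge · Compound dosing – 3 µM, single point · Timing – 140 s kinetic read after compound, 140 s after agonist · Detection – Fluo-8 intracellular calcium dye fluorescence, real-time kinetic reads · Control set – DMSO and EC80 PEA controls · Repeats – n of 1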
OX1R antag-1: OX1R (human) antagonism | O43613 | OX1R-expressing cells, FRET antagonist read-out | inhibition, % at 6.6 µM | 1.8% of 330,000 active | AID 485270; in the data active = inhibition mostly above about 38%, no sharp cut-off; inactive = mostly below about 40%;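 also: 0% = agonist challenge alone and 100% = reference antagonist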
Target sequence (O43613 whole entry, looked up): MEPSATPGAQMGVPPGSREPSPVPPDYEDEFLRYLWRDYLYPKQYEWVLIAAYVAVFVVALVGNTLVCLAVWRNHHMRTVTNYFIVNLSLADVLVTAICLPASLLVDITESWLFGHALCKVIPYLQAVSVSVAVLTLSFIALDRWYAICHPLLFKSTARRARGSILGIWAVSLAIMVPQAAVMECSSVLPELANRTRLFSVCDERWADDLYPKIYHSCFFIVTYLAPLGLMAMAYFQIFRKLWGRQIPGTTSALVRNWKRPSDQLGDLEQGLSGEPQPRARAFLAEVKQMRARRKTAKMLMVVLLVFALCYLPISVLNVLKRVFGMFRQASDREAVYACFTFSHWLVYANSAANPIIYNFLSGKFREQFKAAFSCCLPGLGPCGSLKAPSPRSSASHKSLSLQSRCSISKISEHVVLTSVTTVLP
OX1R antag-2: blocks the human orexin 1 receptor. AID 434989. CHO/OX1R cells, Fluo-8 calcium fluorescence, orexin A. inhibition, % at 5 µM. O43613. 0.43% of 330,000 active;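 active = inhibition above its plate's threshold, mean inhibition of all tested compounds on the plate plus 3 SD, cut at about 37% in these data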;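 also: 0% = orexin A challenge wells and 100% = SB-334867-A antagonist wells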
GPR7 antag: antagonists of human GPR7 (neuropeptides B/W receptor 1). P48145. GPR7-expressing cells, fluorescence antagonist assay. inhibition, % at 4.4 µM. 1.1% of 290,000 active. AID 1861; in the data active = inhibition above about 16%, passing the limit was not always enough;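 also: cells stimulated with the agonist NPW; 0% = agonist with vehicle and 100% = vehicle without agonist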
CHO parental Ca: signal in parental CHO cells, OX1R antagonist counter-screen; parental CHO-K1, ATP-induced calcium, Fluo-8 fluorescence; inhibition, % at 5.6 µM; 0.63% of 330,000 active; AID 463079;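 active = inhibition above that plate's mean sample inhibition plus 3 SD, cut at about 26% in these data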;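 also: 0% = ATP-challenged DMSO wells and 100% = DMSO wells without ATP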
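Material: Parental CHO cells | Reagent: ATP | Compound dosing: Single nominal dose of 5.6 µM per compound | Detection: Intracellular calcium via Fluo-8 no-wash fluorescent dye | Read-out: % inhibition of ATP-induced calcium mobilization | Benchmarks: Low control ATP plus DMSO, high control DMSO only | Replicates: Singlicate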
TAAR1 ag: human TAAR1 agonism. activation, % at 3 µM. CHO RD-HGA16 TAAR1, Fluo-8 calcium fluorescence; vehicle wells 0%, saturating PEA agonist 100%. 0.99% of 360,000 active;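 active = activation above the mean activation of all test compounds in the run plus 3 SD, cut at about 38% in these data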
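Test system: RD-HGA16 (CHO) cells co-expressing Gα16 and hTAAR1; dosing: one-point dosing at 3 µM (nominal); timing: 17-24 h seeding, 75 min 37 °C dye, 30 min RT; signal: kinetic Fluo-8 calcium fluorescence; read-out basis: % activation relative to PEA EC100 response; controls: DMSO and PEA EC100; replicates: n 1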
TAAR1 ag conf: human TAAR1 agonism, confirmed; CHO RD-HGA16 TAAR1, Fluo-8 calcium fluorescence; scaled: DMSO 0%, maximal phenethylamine 100%; 82% of 2,400 active; activation, % at 3 µM; shares compounds with TAAR1 ag; AID 651783;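 active = activation above a cutoff set at the run's mean compound activation plus 3 SD, cut at about 39% in these data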
Ga16 ag counter: nonselective agonism, TAAR1 counter-screen. shares compounds with TAAR1 ag. CHO-Ga16 parental, Fluo-8 calcium fluorescence; normalized to maximal ATP response, DMSO zero. activation, % at 3 µM. 50% of 2,400 active. AID 651787;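 active = activation above the run cutoff, the mean activation over all tested wells plus 3 SD, cut at about 12% in these data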;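 also: 0% = DMSO wells and 100% = maximal ATP response on the peak over basal ratio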
TAAR1 desens: counter-screen for human TAAR1 agonists: agonists that desensitize TAAR1 | shares compounds with TAAR1 ag | CHO RD-HGA16 hTAAR1, Fluo-8 calcium, beta-PEA response inhibition | inhibition, % at 3 µM | 46% of 2,400 active;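 active = inhibition above the run cutoff, the mean inhibition of all test compounds plus 3 SD, cut at about 49% in these data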;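 also: beta-PEA stimulus applied at its EC80; loss of beta-PEA calcium signal after compound pretreatment read as receptor desensitization; 0% = DMSO with beta-PEA at EC80 and 100% = DMSO alone without agonist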
Ga16 nonsel ant: counter-screen for TAAR1 agonists: nonselective Ga16 antagonists; shares compounds with TAAR1 ag; CHO-Ga16 ATP-induced calcium, Fluo-8 fluorescence; inhibition, % at 3 µM; 39% of 2,400 active; AID 651952;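 active = inhibition above the plate's mean compound inhibition plus 3 SD, computed per plate, cut at about 22% in these data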;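 also: 0% = EC80 ATP with DMSO and 100% = DMSO wells without ATP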
* hit, by the source's call.

Results for CC(CNC(=O)CCCn1c(=O)c2cccn2c2cccnc21)c1ccccc1 (configuration not stated) ?
TAAR1 antag: 20; TAAR1 ag: 2

How did CC(C)[C@H](NC(=O)[C@@H](N)Cc1ccccc1)C(=O)N1CCC2CCN(Cc3ccccc3)CC21 (some centres not stated) do in these assays?
TAAR1 antag: 3; TAAR1 ag: -1

How did O=C(O)c1cc(N=Nc2c(O)ccc3ccccc23)cc(C(=O)O)c1 do in these assays?
TAAR1 antag: -7; GPR7 antag: 2; TAAR1 ag: 3

Results for CCNC(=O)CC1C(=O)N(c2ccc(F)cc2)C(=O)N1CCc1ccc(OC)cc1 (configuration not stated) ?
TAAR1 antag: 8; OX1R antag-1: 1; OX1R antag-2: -12; GPR7 antag: -12; CHO parental Ca: -17; TAAR1 ag: 3

Results for Cc1cccc(C(=O)NC(NCCc2ccccc2)C(Cl)(Cl)Cl)c1 (configuration not stated) ?
TAAR1 antag: 61*; OX1R antag-1: 29; OX1R antag-2: -19; GPR7 antag: -19; CHO parental Ca: -27; TAAR1 ag: 80*; TAAR1 ag conf: 69*; Ga16 ag counter: -1; TAAR1 desens: 48; Ga16 nonsel ant: 4

How did CCCCc1c(-c2ccccc2OC)ncn1CCc1cccc(F)c1 do in these assays?
TAAR1 antag: 43; TAAR1 ag: 69*; TAAR1 ag conf: 66*; Ga16 ag counter: 4; TAAR1 desens: 74*; Ga16 nonsel ant: 21

How did Nc1nc(Nc2ccc(Cl)cc2)nc2ccccc12 do in these assays?
TAAR1 antag: 72*; OX1R antag-1: 20; OX1R antag-2: -13; GPR7 antag: 12; CHO parental Ca: -8; TAAR1 ag: 65*; TAAR1 ag conf: 84*; Ga16 ag counter: 8; TAAR1 desens: 70*; Ga16 nonsel ant: 5

Results for COc1ccc(C(=O)NC(=S)NNC(=O)c2ccncc2)cc1Br ?
TAAR1 antag: 14; OX1R antag-1: 6; OX1R antag-2: -2; CHO parental Ca: 1; TAAR1 ag: 60*; TAAR1 ag conf: 35; Ga16 ag counter: 32*; TAAR1 desens: 22; Ga16 nonsel ant: 18

What do the screens show for `COc1ccc(-c2csc(NC(=O)c3cc(C)on3)c2C#N)cc1OC`?
TAAR1 antag: 29; OX1R antag-1: 15; OX1R antag-2: -4; GPR7 antag: -19; CHO parental Ca: -13; TAAR1 ag: 46*; TAAR1 ag conf: 14; Ga16 ag counter: 7; TAAR1 desens: 13; Ga16 nonsel ant: 17

Results for NC(Cc1ccc(C(F)(F)F)cc1)c1csc(Nc2ncccn2)n1 (configuration not stated) ?
TAAR1 antag: 9; TAAR1 ag: 19

What do the screens show for `C[C@@H]1CN(C(=O)OC(C)(C)C)CCN1c1ccc(N2CC[C@@H](O)C2)c(C#N)c1`?
TAAR1 antag: -1; TAAR1 ag: 6

Results for COc1cccc2c1C(=O)c1c(O)c3c(c(O)c1C2=O)C[C@@](O)(C(=O)CO)C[C@@H]3OC1CC(N)C(O)C(C)O1 (some centres not stated) ?
TAAR1 antag: 26; TAAR1 ag: 14

What do the screens show for `CCC1(c2ccccc2)NC(=O)N(CC(=O)Nc2ccccc2N2CCCCC2)C1=O` (configuration not stated)?
TAAR1 antag: 52*; OX1R antag-1: 13; OX1R antag-2: -26; GPR7 antag: -1; CHO parental Ca: -20; TAAR1 ag: 70*; TAAR1 ag conf: 78*; Ga16 ag counter: 45*; TAAR1 desens: 63*; Ga16 nonsel ant: 30*

How did O=C(Nc1ccc(F)cc1)N1CCc2ccccc2C1 do in these assays?
TAAR1 antag: -8; OX1R antag-1: 18; OX1R antag-2: -12; GPR7 antag: 6; CHO parental Ca: -10; TAAR1 ag: 46*; TAAR1 ag conf: 41*; Ga16 ag counter: 2; TAAR1 desens: 0; Ga16 nonsel ant: 6

How did C/C(CC(=O)Nc1ccccc1)=N\NC(=O)COc1ccc(C)cc1Br do in these assays?
TAAR1 antag: -11; OX1R antag-1: 46; OX1R antag-2: -28; GPR7 antag: -2; CHO parental Ca: -26; TAAR1 ag: 11

How did COCCCNC(=O)c1ccc2sc([C@@H]3O[C@H](CO)[C@H](O)[C@H](O)[C@H]3O)nc2c1 do in these assays?
TAAR1 antag: -24; TAAR1 ag: 1

What do the screens show for `COc1cccc(C(c2sc3nc(C)nn3c2O)N2CCc3ccccc3C2)c1` (configuration not stated)?
TAAR1 antag: -12; OX1R antag-1: 16; OX1R antag-2: -22; GPR7 antag: -6; CHO parental Ca: -13; TAAR1 ag: 54*; TAAR1 ag conf: 56*; Ga16 ag counter: 2; TAAR1 desens: 22; Ga16 nonsel ant: 8

What do the screens show for `COc1cccc(/C=N/Nc2snc(SC)c2C#N)c1O`?
TAAR1 antag: 60*; OX1R antag-1: 60*; OX1R antag-2: 10; GPR7 antag: -9; CHO parental Ca: 0; TAAR1 ag: 75*; TAAR1 ag conf: 69*; Ga16 ag counter: 52*; TAAR1 desens: 82*; Ga16 nonsel ant: 44*

How did CN(Cc1ccc(Cl)c(Cl)c1)C(C(=O)NCc1ccccc1)c1ccc(C(F)(F)F)cc1 (configuration not stated) do in these assays?
TAAR1 antag: -27; TAAR1 ag: 5

Assay outcomes: PubChem BioAssay, The Scripps Research Institute Molecular Screening Center
